# Screening results from PubChem BioAssay.
# Shown are actives, neighbours in structure and some others; about 2.4% of the full set was active somewhere.
# UBC13 inh: blocks human UBC13 polyubiquitin chain formation; AID 485273; 0.47% of 330,000 active; TR-FRET; inhibition, % at 20 µM; P61088; in the data active = inhibition above about 45%, passing the limit was not always enough; inconclusive = no clear call, values can overlap the other calls
# Target sequence (P61088 whole entry, looked up): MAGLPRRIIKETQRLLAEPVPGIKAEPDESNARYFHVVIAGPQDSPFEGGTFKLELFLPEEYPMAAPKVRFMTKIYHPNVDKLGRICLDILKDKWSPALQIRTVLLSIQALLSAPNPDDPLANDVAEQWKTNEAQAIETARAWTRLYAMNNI
# Apaf1 inhib: blocks human Apaf-1 apoptosome activity | AID 489030 | reconstituted apoptosome caspase-3 activity, DEVD-Rh110 fluorescence | inhibition, % at 20 µM | O14727 | 0.71% of 330,000 active; active = inhibition of at least 40% at 20 µM;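 note: plate controls were DMSO wells for no effect and DEVD-CHO caspase inhibitor wells for full effect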
#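 Material: biochemical Apaf-1 apoptosome reconstitution. Medium: Hepes buffer, pH 7.5. Also added: cytochrome c activation, bis-DEVD rhodamine 110 substrate. Timing: 30 min compound preincubation, 50 min activation, room temperature. Measured by: rhodamine 110 fluorescence at Ex 480/Em 540 nm.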
# DNA FID counter: counter-screen for HCV NS3 helicase inhibitors: DNA intercalator displacement; DNA fluorescent intercalator displacement, fluorescence; inhibition, % at 7.9 µM; 0.17% of 290,000 active; AID 1845; in the data active = inhibition above about 37%;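 note: 0% = vehicle and 100% = reference compound; higher means more ethidium bromide displaced from hairpin DNA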
# TMEM16A act: activators or potentiators of mouse TMEM16A chloride channel | Q8BHY3 | HEK293 TMEM16A/YFP-H148Q/I152L, iodide quench fluorescence; hits give low values | B-score at 10 µM | 0.3% of 340,000 active;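 active = fluorescence-ratio B-score plate-corrected deviation score at least 3 library SD below zero, with starting fluorescence score within 5 deviations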;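 note: channel opened by trigger with iodide after compound preincubation; score built on the fluorescence ratio of max minus min over baseline; more negative score means more quench and so TMEM16A activation or potentiation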
# TMEM16A inh: mouse TMEM16A channel inhibition, primary screen; AID 588511; Q8BHY3; HEK293 TMEM16A/YFP iodide influx fluorescence, ionomycin; 1.2% of 310,000 active; normalized B-score (activity score, 25-100; higher = stronger inhibition) at 10 µM;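 active = ratio plate-corrected score three or more library SD toward inhibition, starting fluorescence score within five deviations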;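 note: score derived from kinetic fluorescence span divided by baseline fluorescence per well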
# Casp3 UBC13 ctr: inhibits human caspase-3 in UBC13 counter-screen; 4% of 1,400 active; shares compounds with UBC13 inh; Recombinant caspase-3, Caspase-Glo 3/7 luminescence, 60 min; inhibition, % at 20 µM;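 active = mean inhibition across replicates above about 26%, limit read from the data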;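 note: plate controls were DMSO with caspase-3 for no effect and DMSO wells lacking enzyme for full effect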
# Target sequence (P42574 whole entry, looked up): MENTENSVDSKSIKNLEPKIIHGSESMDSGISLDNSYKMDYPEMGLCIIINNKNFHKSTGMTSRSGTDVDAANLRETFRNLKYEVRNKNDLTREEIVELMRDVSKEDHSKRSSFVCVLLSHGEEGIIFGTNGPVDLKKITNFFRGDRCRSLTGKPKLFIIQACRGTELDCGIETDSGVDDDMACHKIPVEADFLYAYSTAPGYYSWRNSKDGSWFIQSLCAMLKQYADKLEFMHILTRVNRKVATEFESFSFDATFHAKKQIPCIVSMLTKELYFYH
# UBC13 conf: human UBC13 polyubiquitin inhibition, confirmed. shares compounds with UBC13 inh. UBC13 polyubiquitination, TR-FRET, biochemical. inhibition, % at 10 µM. 68% of 1,400 active. AID 488859; in the data active = inhibition above about 45%; inconclusive = no clear call, values can overlap the other calls
# Apaf-1 inh conf: Apaf-1 inhibition, single-dose confirmed; 25% of 1,800 active; shares compounds with Apaf1 inhib; inhibition, % at 20 µM; reconstituted apoptosome, caspase-3 DEVD-Rh110 fluorescence; AID 504614;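 active = mean inhibition of at least 40% at 20 µM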;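 note: plate controls were DMSO wells for no effect and DEVD-CHO caspase inhibitor control wells for full effect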
# Rh110 interf inh: counter-screen for Apaf-1 inhibitors: fluorescence interference. 1,800 tested, under 10 active. shares compounds with Apaf1 inhib. Rh110 fluorescence interference, quenched caspase reaction. activation (fluorescence interference), % at 20 µM;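 active = signal rise of 40% or more at 20 µM, treated as a fluorescence artifact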
# Apaf1 inh interf: Apaf-1 inhibitor counter-screen fluorescence artifact; fluorescence interference counterscreen, Apaf-1 assay format; 460 tested, under 10 active; shares compounds with Apaf1 inhib; IC50, µM; call rule not given here
# An asterisk follows results filed as active; i = inactive; u = inconclusive; x = not tested or not shown.
SMILES,UBC13 inh,Apaf1 inhib,DNA FID counter,TMEM16A act,TMEM16A inh,Casp3 UBC13 ctr,UBC13 conf,others
COc1ccc(C[C@H]2CN3C(=NC[C@@H]3Cc3ccccc3)N2CCNC(=O)c2ccc(C)c(Br)c2)cc1,88*,65*,16,i,i,1,56*,Apaf-1 inh conf=34;Rh110 interf inh=-17
Cc1cc(C)c2nc(SC3CCOC3=O)cc(C)c2c1 (stereo not drawn),8,-6,-13,i,i,x,x,
CCOC(=O)N1N=C(c2ccc(C)cc2)CC1(O)C(F)(F)F (stereo not drawn),8,-14,-13,i,i,x,x,
O=C1c2ccccc2C(=O)c2c(Nc3ccc(CCO)cc3)ccc(O)c21,-13,28,5,i,i,x,x,
COC(=O)c1ccccc1S(=O)(=O)N1CCC(C(=O)N2CCC2)CC1,79*,55*,x,i,x,0,64*,Apaf-1 inh conf=27;Rh110 interf inh=-1
C#CCOCCOCCOCCNc1nc(N2CCOCC2)nc(N2CCN(C(=O)[C@H](Cc3cc4ccccc4[nH]3)n3cc([C@@H](N)CC(C)C)nn3)CC2)n1,28,15,23,i,i,x,x,
CCOc1ccccc1N(C)C(=O)CCS(=O)(=O)c1ccc2c(c1)NC(=O)CO2,0,3,-26,i,i,x,x,
COc1ccc(/C=N/Nc2cc(C)nc3ccc(Br)cc23)cc1,61*,55*,28,i,i,4,85*,Apaf-1 inh conf=24;Rh110 interf inh=-1
Cc1cc(C)c2[nH]c(C(=O)Nc3ccc(F)cc3Br)cc2c1,-6,18,-14,i,i,x,x,
CC1(C)CC(C(CC(=O)N2CCCC2)Cc2ccccc2)CCO1 (stereo not drawn),-3,-3,-31,i,i,x,x,
CCCCCCCCCc1nc2sc3c(c2c(=O)n1NC(=O)c1ccc([N+](=O)[O-])cc1)CC(C)(C)OC3,-44,14,-5,i,i,x,x,
C#CCOCCOCCOCCNc1nc(N2CCOCC2)nc(N2CCN(C(=O)[C@H](CCCCN)n3cc(CN)nn3)CC2)n1,96*,49*,x,i,x,-2,89*,Apaf-1 inh conf=0;Rh110 interf inh=7
O=C(NC(=S)NCC1CCCO1)c1cccc([N+](=O)[O-])c1 (stereo not drawn),-1,-4,5,i,i,x,x,
NC1=NC[C@@H](CC2CCCCC2)N1CCc1cc(C(F)(F)F)cc(C(F)(F)F)c1,91*,79*,x,x,x,-4,101*,Apaf-1 inh conf=50*;Rh110 interf inh=29;Apaf1 inh interf=>100
O=S1(=O)CCOC[C@H](Cc2ccccc2)N1Cc1ccccc1F,6,2,x,i,i,x,x,
COc1ccc(C2=Nn3c(nnc3-c3ccccc3F)SC2)cc1OC1CCCC1,55*,47*,x,i,x,7,40,Apaf-1 inh conf=23;Rh110 interf inh=9
N#C/C(=C(/O)c1ccccc1F)c1nc2cc(C(F)(F)F)ccc2s1,-2,-5,-5,i,i,x,x,
CCC(C)[C@H]1CN=C(N)N1CCc1cc(C(F)(F)F)cc(C(F)(F)F)c1 (stereo partly drawn),79*,57*,x,i,i,-3,46*,Apaf-1 inh conf=22;Rh110 interf inh=-2
CC(C)C[C@H](N)c1cn([C@@H](Cc2cc3ccccc3[nH]2)C(=O)N2CCNCC2)nn1,72*,-12,21,i,i,7,77*,
NS(=O)(=O)c1ccc(NCCCn2ccnc2)c([N+](=O)[O-])c1,-9,-11,-2,i,i,x,x,
O=C(NCCCN1CCCC1=O)c1c(O)nc2sccn2c1=O,1,-5,x,i,i,x,x,
COc1ccc(C(CNC(=O)COc2c(C)cc(C)cc2C)N2CCOCC2)cc1 (stereo not drawn),51*,66*,x,i,x,-1,29,Apaf-1 inh conf=45*;Rh110 interf inh=7;Apaf1 inh interf=>100
CCCCCc1ccc(OCCCC[n+]2cccc(C)c2)c(CCCCC)c1,59*,61*,41*,i,100*,-3,90*,Apaf-1 inh conf=40*;Rh110 interf inh=9;Apaf1 inh interf=>100
CC[C@@H](C)[C@@H]1CN([C@@H](CN2CCC[C@H]2CN2C(N)=NC[C@H]2C(C)C)C(C)C)C(=N)N1CCc1ccc(Cl)c(Cl)c1,75*,51*,x,x,x,-2,61*,Apaf-1 inh conf=16;Rh110 interf inh=6
CCN1CCN(Cc2ccc(NC(=O)c3ccc(C)c(NC(=O)C(=O)c4c[nH]c5ccccc45)c3)cc2C(F)(F)F)CC1,53*,74*,30,i,i,-5,96*,Apaf-1 inh conf=35;Rh110 interf inh=1
SMILES,UBC13 inh,Apaf1 inhib,DNA FID counter,TMEM16A act,TMEM16A inh,Casp3 UBC13 ctr,UBC13 conf,others
COCC(=O)O[C@]1(CCN(C)CCCc2nc3ccccc3[nH]2)CCc2cc(F)ccc2[C@@H]1C(C)C,67*,54*,x,i,i,-2,60*,Apaf-1 inh conf=23;Rh110 interf inh=4
O=C(c1cccc(S(=O)(=O)N2CCOCC2)c1)N1CCCC(C(F)(F)F)C1 (stereo not drawn),1,2,x,i,i,x,x,
C#CCOCCOCCOCCNc1nc(N2CCN(C(=O)CCCCCCCCCCNC(=O)[C@H](CCCCN)n3cc(CCO)nn3)CC2)nc(N2CCN(C(=O)CCCCCCCCCCNC(=O)[C@H](CCCCN)n3cc(CCO)nn3)CC2)n1,117*,64*,x,i,i,3,125*,Apaf-1 inh conf=46*;Rh110 interf inh=1;Apaf1 inh interf=>100
COc1cc(C(=O)Nc2ccc(S(=O)(=O)N3CCOCC3)cc2)c([N+](=O)[O-])cc1OC,-7,4,7,i,i,x,x,
O=C1NC2=C(C(=O)OC2)C(c2ccc(OC(F)(F)F)cc2)N1 (stereo not drawn),9,-27,4,i,i,x,x,
C#CCOCCOCCOCCNc1nc(N2CCN(C(=O)CCCCCCCCCCNC(=O)[C@H](CCCCN)n3cc(CCO)nn3)CC2)nc(N2CCN(C(=O)CCCCCCCCCCNC(=O)[C@@H]([C@H](C)O)n3cc(C)nn3)CC2)n1,121*,59*,x,i,i,2,122*,Apaf-1 inh conf=31;Rh110 interf inh=6
Cc1ccc(OCCNC(=O)CNC(=O)c2ccc(C)cc2)cc1,-2,11,-23,i,i,x,x,
CCCCCc1ccc(OCCCC[n+]2ccccc2)c(CCCCC)c1,59*,59*,23,i,i,-4,84*,Apaf-1 inh conf=39;Rh110 interf inh=12
Cc1cc(C)c(C(=O)C2OC(=O)C(C)(C)C(=O)C2(C)C)c(C)c1 (stereo not drawn),7,11,-17,i,i,x,x,
CCCOC(=O)c1cccc(Nc2nc(-c3cccnc3)nc3ccccc23)c1,49*,1,-7,i,i,-4,66*,
CCc1cc(-c2[nH]ncc2-c2nc3ccccc3n2C)c(O)cc1O,11,7,-15,i,i,x,x,
O=C(CN1C(=O)NC2(CCCC2)C1=O)NCCC1=CCCCC1,97*,-11,-1,i,i,-1,6,
CC(C)(CC(=O)O)CC(=O)N1CCN(c2nc3ccc(Cl)cc3s2)CC1,-5,5,-36,i,i,x,x,
COc1ccc(-c2sc3ccc(OC)cc3c2C#Cc2cncn2C)cc1,48*,16,x,i,x,-2,40,
CCC(C)(C)c1ccc(OCCCC[n+]2ccccc2)c(C(C)(C)CC)c1,66*,51*,27,i,i,-3,98*,Apaf-1 inh conf=31;Rh110 interf inh=17
COc1ccc(CNC(=O)c2csc(Cc3ccc(OC)cc3)n2)cc1,-6,-7,-23,i,i,x,x,
Cc1nn(CC(=O)Nc2cccnc2)c(=O)c2ccccc12,10,-10,10,i,i,x,x,
